PMC3812312 (Journal of medicinal chemistry, 2013)
Entries after “also recorded” stand apart in the source; their conditions may differ.

What was measured:
human ERβ LBD = human ERβ LBD (Homo sapiens, UniProt Q92731); assay: ERβ agonist luciferase reporter assay in HEK 293T cells; type: cell-based; settings: 10 μM; for ER subtype preference (ratio of ERα to ERβ agonist activity): agonist assay; for ERβ agonist activity: HEK-luciferase assay
human recombinant HDAC1 = human recombinant HDAC1 (Homo sapiens, UniProt Q13547); assay: HDAC activity assay; type: biochemical; settings: HDAC isoforms 1, 6 and 8 tested
Chain of human recombinant HDAC1 (Q13547 whole entry, canonical isoform): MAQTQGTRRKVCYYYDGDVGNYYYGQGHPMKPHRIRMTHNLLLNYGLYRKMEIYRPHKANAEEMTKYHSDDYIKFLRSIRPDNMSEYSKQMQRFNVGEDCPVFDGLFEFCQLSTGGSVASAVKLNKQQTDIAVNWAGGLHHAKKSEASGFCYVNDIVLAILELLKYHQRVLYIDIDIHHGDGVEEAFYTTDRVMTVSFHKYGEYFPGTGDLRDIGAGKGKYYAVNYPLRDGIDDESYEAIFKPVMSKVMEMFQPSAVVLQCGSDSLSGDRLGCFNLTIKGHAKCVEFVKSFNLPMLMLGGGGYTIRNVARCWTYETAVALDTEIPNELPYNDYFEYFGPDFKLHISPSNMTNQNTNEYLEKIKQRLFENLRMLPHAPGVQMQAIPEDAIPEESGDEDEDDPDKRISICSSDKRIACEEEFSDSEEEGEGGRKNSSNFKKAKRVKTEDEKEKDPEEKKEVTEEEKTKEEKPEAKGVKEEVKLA

MCF-7 cells = assay: Cell viability assay; type: cell-based, human
MDA-MB-231 cells = assay: Cell viability assay; type: cell-based; settings: 72 hours after drug dosing; ERα−/β− breast cancer
Summary of the method: (§1)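 Cell lines: MCF-7 (gift) and MDA-MB-231, DU145 and Vero (ATCC), kept in EMEM with 10% FBS, with or without antibiotics, at 37 °C under 5% CO2. Cells exposed to test compound in duplicate for 72 h; viability read by MTS and MTT colorimetric assays per manufacturer's instructions. IC50 obtained by logit plot analysis.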

VERO cells = assay: Cell viability assay; type: cell-based; settings: VERO versus MCF-7
[1] = target: T1, human ERα ligand binding domain (Homo sapiens, UniProt P03372); assay: ERα agonist luciferase reporter assay in HEK 293T cells; type: cell-based; settings: 10 μM, charcoal stripped serum
T1 sequence (P03372 301-595): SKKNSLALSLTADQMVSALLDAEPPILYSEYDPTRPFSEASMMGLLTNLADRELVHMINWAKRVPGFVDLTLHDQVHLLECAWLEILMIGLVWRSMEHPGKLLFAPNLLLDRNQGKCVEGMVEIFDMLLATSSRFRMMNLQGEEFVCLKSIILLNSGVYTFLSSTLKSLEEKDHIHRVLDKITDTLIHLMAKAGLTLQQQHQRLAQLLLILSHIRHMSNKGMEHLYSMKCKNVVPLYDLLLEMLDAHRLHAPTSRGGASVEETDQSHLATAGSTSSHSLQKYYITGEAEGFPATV

DU145 cells = assay: Cell viability assay; type: cell-based; settings: 72 hours after drug dosing; metastatic prostate cancer
Summary of the method: as §1

human recombinant HDAC8 = target: T2, human recombinant HDAC8 (Homo sapiens, UniProt Q9BY41); assay: HDAC activity assay; type: biochemical; settings: maximum concentration tested 100 μM
T2 sequence (Q9BY41 1-377): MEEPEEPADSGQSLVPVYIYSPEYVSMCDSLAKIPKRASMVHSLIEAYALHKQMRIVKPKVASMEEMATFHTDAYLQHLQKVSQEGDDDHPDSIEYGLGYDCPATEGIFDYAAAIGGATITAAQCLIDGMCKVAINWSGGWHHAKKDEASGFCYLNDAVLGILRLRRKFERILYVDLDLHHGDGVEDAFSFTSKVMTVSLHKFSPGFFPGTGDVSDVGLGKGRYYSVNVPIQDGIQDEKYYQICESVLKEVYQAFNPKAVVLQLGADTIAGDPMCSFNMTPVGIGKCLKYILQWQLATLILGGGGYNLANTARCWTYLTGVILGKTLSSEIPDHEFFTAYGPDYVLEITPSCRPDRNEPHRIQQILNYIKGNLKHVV

human recombinant HDAC6 = assay: HDAC activity assay; type: biochemical; settings: HDAC6 vs HDAC1 and HDAC8
Summary of the method: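 Run under contract. Human recombinant HDAC1, HDAC6 or HDAC8 incubated with HDAC substrate, 5 μg BSA and serial dilutions of test compound (DMSO stocks; 1% DMSO final, top 100 μM) in duplicate, 37 °C, 30 min. Developer added for 15 min at room temperature; fluorescence ex 360/em 460 nm.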

Chain of human ERβ LBD (Q92731 263-530): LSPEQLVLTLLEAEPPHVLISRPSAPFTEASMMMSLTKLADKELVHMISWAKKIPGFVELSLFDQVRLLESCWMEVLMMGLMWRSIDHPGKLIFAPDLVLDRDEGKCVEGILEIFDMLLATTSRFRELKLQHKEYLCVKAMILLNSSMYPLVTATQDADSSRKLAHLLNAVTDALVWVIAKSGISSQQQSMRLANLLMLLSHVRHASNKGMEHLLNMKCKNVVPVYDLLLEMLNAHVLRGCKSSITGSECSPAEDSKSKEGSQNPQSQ

Row | Compound | ER subtype preference (ratio of ERα to ERβ agonist activity) (human ERβ LBD) | HDAC inhibition activity, overall (isoform not given) (human recombinant HDAC1) | antiproliferative activity IC50, MDA-MB-231 (MDA-MB-231 cells) | in vitro therapeutic index (IVTI) (VERO cells) | further results
1 | C[C@]12CC[C@@H]3c4ccc(O)cc4CC[C@H]3[C@@H]1CC[C@@]2(O)c1cn(CCCC(=O)NO)nn1 [1a, 4-(4-((8R,9S,13S,14S,17S)-3,17-dihydroxy-13-methyl-7,8,9,11,12,13,14,15,16,17-decahydro-6H-cyclopenta[a]phenanthren-17-yl)-1H-1,2,3-triazol-1-yl)-N-hydroxybutanamide] | too weak in vitro to have an obvious preference | most potent HDACi | comparable; also recorded: inhibit the growth of MDA-MB-231 | greater IVTI | antiproliferative activity IC50, MCF-7 (MCF-7 cells; 72 hours after drug dosing, ERα+/β+ breast cancer): comparable
2 | C[C@]12CC[C@@H]3c4ccc(O)cc4CC[C@H]3[C@@H]1CC[C@@]2(O)c1cn(CCCCC(=O)NO)nn1 [1b, 5-(4-((8R,9S,13S,14S,17S)-3,17-dihydroxy-13-methyl-7,8,9,11,12,13,14,15,16,17-decahydro-6H-cyclopenta[a]phenanthren-17-yl)-1H-1,2,3-triazol-1-yl)-N-hydroxypentanamide] |  |  |  |  | ERα agonist activity (fold activation, relative to control no drug) [1]: most significant ERα agonist effect
3 | C[C@]12CC[C@@H]3c4ccc(O)cc4CC[C@H]3[C@@H]1CC[C@@]2(O)c1cn(CCCCCC(=O)NO)nn1 [1c, 6-(4-((8R,9S,13S,14S,17S)-3,17-dihydroxy-13-methyl-7,8,9,11,12,13,14,15,16,17-decahydro-6H-cyclopenta[a]phenanthren-17-yl)-1H-1,2,3-triazol-1-yl)-N-hydroxyhexanamide] | preferentially bind ERβ | most potent HDACi; also recorded: nM HDACi potency | inhibit the growth of MDA-MB-231 |  | ERβ agonist activity (human ERβ LBD): significant ERβ activation; antiproliferative activity IC50, DU145 (DU145 cells): evidence of DU145 cell growth inhibition
4 | C[C@]12CC[C@@H]3c4ccc(O)cc4CC[C@H]3[C@@H]1CC[C@@]2(O)c1cn(CCCCCCC(=O)NO)nn1 [1d, 7-(4-((8R,9S,13S,14S,17S)-3,17-dihydroxy-13-methyl-7,8,9,11,12,13,14,15,16,17-decahydro-6H-cyclopenta[a]phenanthren-17-yl)-1H-1,2,3-triazol-1-yl)-N-hydroxyheptanamide] | preferentially bind ERβ | most potent HDACi; also recorded: nM HDACi potency | inhibit the growth of MDA-MB-231 |  | ERα agonist activity (fold activation, relative to control no drug) [1]: most significant ERα agonist effect; ERβ agonist activity (human ERβ LBD): significant ERβ activation; HDAC8 inhibition IC50 (human recombinant HDAC8): order of magnitude greater HDAC8 inhibition; antiproliferative activity IC50, DU145 (DU145 cells): evidence of DU145 cell growth inhibition
5 | C[C@]12CC[C@@H]3c4ccc(O)cc4CC[C@H]3[C@@H]1CC[C@@]2(O)c1cn(CCCCCCCC(=O)NO)nn1 [1e, 8-(4-((8R,9S,13S,14S,17S)-3,17-dihydroxy-13-methyl-7,8,9,11,12,13,14,15,16,17-decahydro-6H-cyclopenta[a]phenanthren-17-yl)-1H-1,2,3-triazol-1-yl)-N-hydroxyoctannamide] | too weak in vitro to have an obvious preference | poor HDAC inhibition profile |  |  | 
6 | CC/C(=C(\c1ccccc1)c1ccc(OCCN(C)Cc2ccc(-c3cn(CCCCCC(=O)NO)nn3)cc2)cc1)c1ccccc1 [compound 2, Tamoxifen-Triazolylhydroxamic acid] |  |  |  | greater IVTI | potency relative to SAHA against MCF-7 (fold less potent) (MCF-7 cells): about 1.7 fold
7 | CC/C(=C(\c1ccccc1)c1ccc(OCCN(C)Cc2ccc(NC(=O)CCCCCCC(=O)NO)cc2)cc1)c1ccccc1 [compound 3, Tamoxifen-SAHA Conjugate] |  |  |  | greater IVTI | HDAC isoform selectivity (human recombinant HDAC6): selective for HDAC6; potency relative to SAHA against MCF-7 (fold less potent) (MCF-7 cells): equipotent to SAHA
